Screening results from PubChem BioAssay.
A selection: hits, their analogues and other compounds. The true share with any hit is near 1.5%.
APJ antag: antagonists of human APJ apelin receptor. CHO-K1 APJ beta-arrestin complementation, luminescence. AID 2521. actives 0.32% (n = 330,000). inhibition, % at 20 µM;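 active means inhibition above about 40% at 20 µM, limit read from the data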;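 further: cells challenged with 10 nM apelin-13 agonist together with compound; plate controls were apelin-13 plus DMSO wells for no effect and DMSO wells lacking apelin-13 for full effect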
Target sequence (P35414 whole entry, looked up): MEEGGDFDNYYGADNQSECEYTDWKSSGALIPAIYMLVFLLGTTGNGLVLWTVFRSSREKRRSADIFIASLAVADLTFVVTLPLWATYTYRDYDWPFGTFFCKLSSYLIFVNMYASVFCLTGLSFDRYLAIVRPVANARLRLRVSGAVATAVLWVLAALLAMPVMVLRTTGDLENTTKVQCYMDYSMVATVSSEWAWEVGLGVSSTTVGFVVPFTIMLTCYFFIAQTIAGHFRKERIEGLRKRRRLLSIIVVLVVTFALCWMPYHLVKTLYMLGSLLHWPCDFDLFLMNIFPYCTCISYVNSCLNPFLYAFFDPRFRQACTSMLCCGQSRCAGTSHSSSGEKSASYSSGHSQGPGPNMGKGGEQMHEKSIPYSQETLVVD
EBI2 antag: antagonists of human EBI2 receptor | EBI2 beta-arrestin recruitment, luminescence, 7a,25-OHC stimulated | actives 0.81% (n = 360,000) | inhibition, % at 5 µM | AID 651636 | P32249; in the data active means inhibition above about 38%;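 further: enzyme fragment complementation signal reports receptor beta-arrestin coupling in cells; 0% = agonist plus DMSO wells and 100% = wells without agonist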
CXCR6 block: blocks human CXCR6 beta-arrestin recruitment | O00574 | CHO-K1 PathHunter CXCR6 beta-arrestin, luminescence | inhibition, % at 20 µM | actives 0.36% (n = 360,000) | AID 602244; in the data active means inhibition above about 34%, passing the limit was not always enough;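 further: antagonist mode with CXCL16 agonist at 10 nM final; 0% = 10 nM CXCL16 with DMSO and 100% = unstimulated wells without agonist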
APJ agonist: activates the human apelin receptor APJ | AID 2520 | activation, % at 20 µM | CHO-K1 APJ PathHunter beta-arrestin, luminescence; 0% DMSO wells, 100% apelin | actives 0.11% (n = 330,000);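 active means activation more than six SD over the plate average, tested at 20 µM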;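 further: 0% = DMSO alone and 100% = apelin-13 at 10 nM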
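Test system: CHO-K1 APJ beta-arrestin complementation cell line. Amount: cell density 1000 per well. Controls: DMSO negative, 10 nM Apelin-13 positive. Signal: luminescent beta-gal fragment complementation, chemiluminescent substrate. Read-out basis: agonist-driven arrestin binding to APJ. Timing: compound stimulation 90 min at 25 °C, detection 60 min.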
CCR6 antagonist: CCR6 (human) receptor antagonism; P51684; CHO-K1 CCR6 PathHunter beta-arrestin, luminescence, CCL20-stimulated; inhibition, % at 20 µM; actives 0.49% (n = 340,000); AID 493098;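 active means compounds whose inhibition of the agonist-driven luminescence signal at 20 µM reaches about 50%, limit read from the data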;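 further: cells stimulated with CCL20 at 14 nM final; plate controls were DMSO with CCL20 for no effect and DMSO without agonist for full effect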
EBI2 antag conf: EBI2 (human) antagonism, single concentration confirmation; shares compounds with EBI2 antag; EBI2 beta-arrestin luminescence, 7a,25-OHC antagonism; actives 29% (n = 2,400); AID 651997; inhibition, % at 5 µM;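 active means inhibition of at least 50%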
EBI2 agonist: activates EBI2, counter-screen for EBI2 antagonists. shares compounds with EBI2 antag. EBI2-expressing cells, agonist mode, luminescence, 60 min; 0% vehicle, 100% 7α,25-dihydroxycholesterol control. activation, % at 5 µM. 2,400 tested, under 10 active;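 active means activation of at least 50%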
bGal cs: inhibits E. coli beta-galactosidase, counter-screen for EBI2 antagonists. purified beta-galactosidase, luminescent Galacton Star, 15 min. actives 1% (n = 2,400). shares compounds with EBI2 antag. inhibition, % at 5 µM;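 active means replicate-average signal at least 3 plate SD below neutral wells, shown as high inhibition, flagging enzyme-inhibiting false positives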;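 further: 0% = DMSO wells with enzyme and 100% = wells lacking enzyme; higher means stronger loss of beta-gal luminescence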
Starred values were filed as active, the others as inactive; · = no result given; ! = not active in a repeat.

SMILES	APJ antag	EBI2 antag	CXCR6 block	APJ agonist	CCR6 antagonist	EBI2 antag conf	EBI2 agonist	bGal cs
COc1ccc(C2=CC(=O)C[C@H](c3ccc(Cl)cc3)C2)cc1	17	50*	-3	0	20	59*	-2	-4
Cc1ccc2[nH]c(C(=O)N3CCN(C=O)CC3)cc2c1	-1	75*	-4	-2	-9	28	1	10
COc1cc2nc(CN3CCN(S(=O)(=O)c4ccc(Cl)cc4)CC3)[nH]c(=O)c2cc1OC	14	56*	8	1	5	31	1	4
O=c1cc(CN(Cc2ccccc2)Cc2ccccc2)c2c(ccc3ccccc32)o1	·	23	7	·	·	·	·	·
CCc1ccc(/C=N/NC(=S)NCCc2ccccc2)cc1	14	57*	1	-5	13	36	0	-11
O=C(c1ccc2ccccc2c1)N1CCN(c2ccc(C(F)(F)F)cn2)CC1	6	85*	-20	-4	14	71*	2	10
Cc1cccc(C(=O)N2CCN(c3ccc([N+](=O)[O-])c(N4CCOCC4)c3)CC2)c1	11	13	-3	0	-5	·	·	·
COc1cccc(CC(=O)Nc2ccc(F)c(S(=O)(=O)N3CCOCC3)c2)c1	·	-4	-3	·	15	·	·	·
COc1ccc(-c2nc(N)ncc2-c2ccccc2)c(O)c1	-13	61*	2	-2	2	6	-1	-9
O=C(O)c1nc(NCCc2ccccc2)ncc1Cl	-3	-1	-4	0	-12	·	·	·
O=C1C=C(O)CC2(CCCCC2)C1	·	-4	-8	·	·	·	·	·
CCCCCCSc1cc(-c2nc3ccc(C)cn3c2NCCCC)ccc1OC	21	32	13	1	12	·	·	·
Cc1cc(OCC(=O)N(C)Cc2ccccc2)cc(C)c1Cl	5	87*	-1	-3	14	65*	1	4
CCc1nc2ccc(C(=O)NCCN(C)C)cn2c1N(CC)CCOC	·	-11	-4	·	·	·	·	·
Cc1cccc(N2CCN(C(=O)Cc3ccc(Br)cc3)CC2)c1C	-20	47*	0	-1	32	11	-1	-10
O=S(=O)(c1ccc(F)c(Cl)c1)N1CCN(C/C=C/c2ccccc2)CC1	-4	25	-17	2	18	·	·	·
COc1ccc(/C=C/C(=O)c2ccc(C)c([N+](=O)[O-])c2)cc1O	-3	-12	10	-2	39	·	·	·
CCOc1c(OC(C)=O)ccc(/C=C2\N=C(SCC)SC2=O)c1[N+](=O)[O-]	12	-4	20	-4	39	·	·	·
Cc1ccc(S(=O)(=O)N2CCN(C(=O)CCOc3cc(C)ccc3C)CC2)cc1	-51	28	-2	0	8	·	·	·
COc1ccc(C(=O)N[C@H](C(=O)OCCCOC(=O)[C@@H](NC(=O)c2ccc(OC)cc2)C(C)C)C(C)C)cc1	·	-2	-11	·	11	·	·	·
COc1ccc(N2CCN(C(=O)c3cc4c(C)nc5ccccc5c4o3)CC2)cc1	9	54*	1	-2	2	43	1	8
Cc1cccc(C)c1-n1nnnc1C(c1ccnc2ccccc12)N(Cc1ccccc1)Cc1ccccc1 (stereo unspecified)	·	31	13	·	·	·	·	·
CN1OC[C@@H]2CN(Cc3ccccc3)[C@H](c3ccc(-n4ccnc4)cc3)C[C@@H]21	·	-4	-6	·	·	·	·	·
CCOc1ccc(OCC)c(NC(=O)CN(c2ccc(C)cc2)S(=O)(=O)c2c(C)noc2C)c1	-4	72*	9	-4	19	34	0	2
COc1ccc(C2CC(c3ccccc3)=NN2C(=O)COC(=O)c2cc(S(=O)(=O)N3CCOCC3)ccc2F)cc1 (stereo unspecified)	2	54*	4	-2	4	52*	0	7
SMILES	APJ antag	EBI2 antag	CXCR6 block	APJ agonist	CCR6 antagonist	EBI2 antag conf	EBI2 agonist	bGal cs
COc1ccc(/C=C/C(=O)NC(=S)Nc2cc3oc4ccccc4c3cc2OC)cc1	1	65*	8	-3	15	45	1	2
CC(=O)c1cccc(NC(=O)COc2cc(C)on2)c1	-3	1	0	-1	4	·	·	·
Cc1ccc(N/C=C(\C#N)c2ccc(OCCCF)cc2)cc1	-5	81*	3	0	12	52*	-1	-15
COc1ccc(OC)c(NC(=O)CN(c2ccc(C(C)C)cc2)S(=O)(=O)c2c(C)noc2C)c1	-4	25	4	-1	15	·	·	·
CCOC(=O)N1CCN(C(=O)COc2cc(C)c(Cl)c(C)c2)CC1	8	83*	0	-4	9	63*	1	-2
CCN1CCN(C(=O)c2cc3cc(Cl)ccc3[nH]2)CC1	13	84*	-4	-5	3	67*	1	8
COc1cc(OC)nc(C(NC(=O)C2CCN(Cc3ccc(Oc4ccccc4)cc3)CC2)c2ccccc2C)n1 (stereo unspecified)	·	53*	28	·	·	19	-1	-9
CCCS(=O)(=O)NC(=O)C1(C)CCN(C(=O)Cc2cccc3ccccc23)C1 (stereo unspecified)	·	-9	-4	·	·	·	·	·
CCOC(=O)C1CCN(C(=O)c2cc3c(C)cc(C)cc3[nH]2)CC1	0	46*	-4	-3	8	31	1	5
O=C1C=C(c2cccc3c2sc2ccccc23)C[C@@H](c2ccc(Cl)cc2)C1	-4	45*	12	-2	11	34	1	4
COCCN(C(=O)CSc1nnc(-c2ccc(F)cc2)n1N)c1c(N)n(CC(C)C)c(=O)[nH]c1=O	·	0	-8	·	·	·	·	·
CC(=O)c1ccc(Nc2nc(-c3sc(C)nc3C)cs2)cc1	·	51*	-7	·	·	38	1	11
COC(=O)c1ccc(CCc2cc(O)ccc2O)cc1	·	-5	15	·	11	·	·	·
CCCCC(=NCCc1c(C)[nH]c2ccc(OC)cc12)C1=C(O)CC(c2ccccc2)CC1=O (stereo unspecified)	-19	51*	14	-4	19	2	15	-12
O=C(CN1C(=O)C2CC=CCC2C1=O)Nc1cc(C(F)(F)F)ccc1N1CCCC1 (stereo unspecified)	27	46*	4	-3	13	20	0	5
CC(=O)c1ccc(OCCCC(=O)Nc2cc(S(=O)(=O)N3CCCCC3)ccc2C)cc1	-8	-2	-5	0	10	·	·	·
O=C(c1cc2cc(F)ccc2[nH]1)N1CCN(Cc2ccc3c(c2)OCO3)CC1	-64	93*	-10	2	24	79*	2	1
CCCCNc1c(-c2ccc(SC3CCCCC3)c(OC)c2)nc2ccc(C)cn12	6	52*	-1	-1	14	55*!	3	3
C=CCNC(=S)N/N=C/c1cn(-c2ccccc2)nc1-c1ccc(OC)cc1	-17	45*	10	2	-18	35	1	7
O=C(/C=C/[C@H]1O[C@@H](n2ccc(=O)[nH]c2=O)[C@H](O)[C@@H]1O)N[C@@H](Cc1ccccc1)C(=O)O	·	-5	-4	·	·	·	·	·
